The list is not random: actives were taken first. Their share in the collection is about 3.1%.
OX1R antag-1 = OX1R (human) antagonism; O43613; OX1R-expressing cells, FRET antagonist read-out; inhibition, % at 6.6 µM; actives 1.8% (n = 330,000); in the data active = inhibition mostly above about 38%, no sharp cut-off; inactive = mostly below about 40%;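 note: 0% = agonist challenge alone and 100% = reference antagonist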
OX1R antag-2 = human HCRTR1 antagonism; O43613; CHO/OX1R cells, Fluo-8 calcium fluorescence, orexin A; inhibition, % at 5 µM; actives 0.43% (n = 330,000); AID 434989;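 active = inhibition above its plate's threshold, mean inhibition of all tested compounds on the plate plus 3 SD, cut at about 37% in these data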;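 note: 0% = orexin A challenge wells and 100% = SB-334867-A antagonist wells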
GPR7 antag = antagonists of human GPR7 (neuropeptides B/W receptor 1). P48145. AID 1861. inhibition, % at 4.4 µM. actives 1.1% (n = 290,000). GPR7-expressing cells, fluorescence antagonist assay; in the data active = inhibition above about 16%, passing the limit was not always enough;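 note: cells stimulated with the agonist NPW; 0% = agonist with vehicle and 100% = vehicle without agonist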
Target sequence (P48145 whole entry, looked up): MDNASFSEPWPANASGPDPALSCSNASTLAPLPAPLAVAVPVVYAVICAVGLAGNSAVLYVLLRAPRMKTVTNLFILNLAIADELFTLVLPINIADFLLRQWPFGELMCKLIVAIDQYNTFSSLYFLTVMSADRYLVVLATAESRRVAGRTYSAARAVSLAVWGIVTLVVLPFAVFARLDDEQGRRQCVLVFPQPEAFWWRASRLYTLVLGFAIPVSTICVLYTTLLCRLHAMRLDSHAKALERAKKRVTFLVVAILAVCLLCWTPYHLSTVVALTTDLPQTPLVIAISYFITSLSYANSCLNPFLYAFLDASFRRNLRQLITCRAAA
CHO parental Ca = counter-screen for OX1R antagonists: effect in parental CHO cells. parental CHO-K1, ATP-induced calcium, Fluo-8 fluorescence. inhibition, % at 5.6 µM. actives 0.63% (n = 330,000). AID 463079;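 active = inhibition above that plate's mean sample inhibition plus 3 SD, cut at about 26% in these data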;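 note: 0% = ATP-challenged DMSO wells and 100% = DMSO wells without ATP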
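Material: Parental CHO cells | Reagent: ATP | Compound dosing: Single nominal dose of 5.6 µM per compound | Detection: Intracellular calcium via Fluo-8 no-wash fluorescent dye | Read-out: % inhibition of ATP-induced calcium mobilization | Benchmarks: Low control ATP plus DMSO, high control DMSO only | Replicates: Singlicate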
GalR3 antag = antagonists of human GalR3; O60755; actives 0.44% (n = 360,000); inhibition, % at 3 µM; HEK293 GalR3-CNG cAMP membrane potential fluorescence; galR3 body fused to GalR1 C-terminus;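 active = inhibition above the screen-wide average plus 3 SD, cut at about 13% in these data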;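 note: forskolin and galanin both at EC90 stimulate the cells; cAMP rise reported by CNG channel membrane potential dye signal; 0% = forskolin plus galanin with DMSO and 100% = forskolin alone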
Target sequence (O60755 1-299 limits assumed): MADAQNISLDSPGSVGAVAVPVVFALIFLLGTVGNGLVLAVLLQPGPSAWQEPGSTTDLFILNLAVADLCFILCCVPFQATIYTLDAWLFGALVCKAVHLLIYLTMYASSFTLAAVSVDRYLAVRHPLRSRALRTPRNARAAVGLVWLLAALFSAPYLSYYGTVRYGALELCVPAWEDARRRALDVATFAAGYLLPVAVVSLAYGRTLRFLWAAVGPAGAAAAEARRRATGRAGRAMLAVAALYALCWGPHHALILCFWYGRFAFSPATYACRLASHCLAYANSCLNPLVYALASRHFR
GPR7 antag conf = human GPR7 antagonism, confirmation assay; shares compounds with GPR7 antag; GPR7-expressing cells, calcium fluorescence antagonist mode; inhibition, % at 4.4 µM; actives 52% (n = 2,400); AID 1952; in the data active = inhibition above about 24%;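 note: stimulated with the GPR7 agonist NPW; 0% = agonist plus vehicle and 100% = vehicle alone without agonist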
MCHR1 antagonist = counter-screen for GPR7 antagonists: antagonists of human MCHR1. shares compounds with GPR7 antag. MCHR1-expressing cells, fluorescence antagonist assay. inhibition, % at 4.4 µM. actives 62% (n = 2,400). AID 2148; in the data active = inhibition above about 22%;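 note: 0% = vehicle with agonist and 100% = vehicle without agonist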
* = called active by the depositor; x = no result shown.

SMILES	OX1R antag-1	OX1R antag-2	GPR7 antag	CHO parental Ca	GalR3 antag	GPR7 antag conf	MCHR1 antagonist
C/C(=N\NC(=O)c1nnn(-c2nonc2N)c1C)c1ccc(OCc2ccccc2)cc1	7	-14	39*	-16	3	-1	8
S=C(NCC1CCCCC1)Nc1ccc(Oc2ccccc2)cc1	18	-22	-4	-10	-5	x	x
O=C1/C(=N\S(=O)(=O)c2cccs2)C([n+]2ccc(CCCc3ccccc3)cc2)=C([O-])c2ccccc21	26	-21	-13	-55	-2	x	x
COc1ccc(-c2csc(NC(=O)C3CC(=O)N(c4ccc5c(c4)OCCO5)C3)n2)cc1 (stereo not drawn)	22	3	7	7	-4	x	x
O=C(N=Nc1c(O)[nH]c2ccccc12)c1cc(-c2cccs2)[nH]n1	66*	9	29*	-3	-4	-6	29*
CCCC(=O)N1CCC1(C)C(=O)Nc1ccc2c(c1)OCCO2 (stereo not drawn)	x	x	x	x	2	x	x
CC1CCN(CC(O)COC2CC(C)CCC2C(C)C)CC1 (stereo not drawn)	11	-7	23*	-26	-9	18	15
COc1ccc(C=O)cc1COc1ccc([N+](=O)[O-])c(C)c1	20	-16	23*	-10	11	49*	44*
O=C(CCCCC(=O)NN=Cc1ccc2c(c1)CCC2)NN=Cc1ccc2c(c1)CCC2	x	x	x	x	-3	x	x
COc1ccc(CC(=O)Nc2oc(-c3ccccc3)c(-c3ccccc3)c2C#N)cc1OC	33	-12	-12	-13	-7	x	x
N#Cc1cc2c(=O)n3ccccc3nc2n(Cc2cccnc2)c1=O	41	-15	x	-5	-3	x	x
COc1cccc2c1C(=O)c1ccc3ccccc3c1C2=O	16	-10	-9	-17	x	x	x
CCc1ccc(C(C)NC(=S)NCc2ccc(F)cc2)cc1 (stereo not drawn)	15	0	31*	14	-6	43*	75*
CCN(CC)c1nc(Nc2ccccc2)nc(Oc2ccc(=O)n(C)n2)n1	7	-24	23*	-15	-3	-12	-19
O=C1c2cccc3cccc(c23)C(=O)N1Cc1ccccn1	x	x	x	x	-2	x	x
O=C(c1ccccc1)N1CCN(c2ccc([N+](=O)[O-])cc2-n2cccc2)CC1	9	-19	10	-11	-5	x	x
O=C(COC(=O)/C=C/c1ccc(Cl)cc1)NCCc1ccccc1	0	-16	21*	4	-5	-1	-1
CN(C)c1ccc(-c2nn3c(-c4ccccc4Cl)nnc3s2)cc1	59*	11	25*	6	1	33*	75*
COc1ccccc1/C=C(/C#N)C(=O)O	x	x	17	x	-7	-24	16
O=C(CCCc1ccccc1)NCCS(=O)(=O)N1CCN(c2ccccc2)CC1	x	x	x	x	-6	x	x
O=C(NCCc1ccccc1Cl)[C@@H]1CCCN1C(=O)[C@@H](NC(=O)N1CCOCC1)c1ccccc1	x	x	x	x	-8	x	x
COC(=O)[C@]12C[C@H](CC(=O)NCC34CC5CC(CC(C5)C3)C4)C(=O)N(Cc3ccc4c(c3)OCO4)C1=C[C@H](C(C)(C)C)O[C@@H]2C	x	x	x	x	-6	x	x
CC(C)c1ccccc1NC(=O)Nc1nnc([C@H]2C[C@H](O)[C@@H](CO)O2)s1	x	x	x	x	3	x	x
CN(CC(=O)Nc1ccc(F)cc1)C(=O)c1cccc(S(=O)(=O)N2CCN(c3ccccc3)CC2)c1	5	-12	10	0	-7	x	x
Cc1c(C(=O)N2CCCCC2C)sc2ncnc(N3CCc4ccccc4C3)c12 (stereo not drawn)	25	-52	27*	-31	-7	20	35*
SMILES	OX1R antag-1	OX1R antag-2	GPR7 antag	CHO parental Ca	GalR3 antag	GPR7 antag conf	MCHR1 antagonist
O=S(=O)(c1ccc(Br)s1)N1CCN(c2ccnc3cc(Cl)ccc23)CC1	13	-2	28*	9	1	37*	29*
Cc1cc(C)cc(NC(=O)C2C3C=CC4(O3)C2C(=O)N(CCCN2CCCC2)C4C(=O)NC2CCCC(C)C2C)c1 (stereo not drawn)	15	-29	27*	-13	-7	-19	-11
C=CCOc1ccc(CN(C)CC(O)COc2cccc3ccccc23)cc1 (stereo not drawn)	7	-4	33*	2	-14	47*	39*
CCC(C)(C(=O)NC1CCCC1)N(Cc1ccco1)C(=O)Cc1cccs1 (stereo not drawn)	19	-20	38*	-16	-4	33*	23*
CC1CCCC(C)N1S(=O)(=O)c1ccc(NC(=O)CNC2CCCC2)cc1 (stereo not drawn)	10	-6	54*	-7	-9	23	6
CC1CCN(c2nc(CN3CCCCC3)nc3scc(-c4ccccc4)c23)CC1	11	-26	23*	-17	-4	32*	32*
O=S(=O)(NC1CCCC1)c1ccc(S(=O)(=O)NC2CCCC2)cc1	13	-7	43*	-5	-5	51*	33*
C#CCNC(=O)C[C@@H]1C[C@@]2(C(=O)OCC)CCCC=C2N(CCCCCCCC)C1=O	x	x	x	x	-7	x	x
OCCNCc1ccc(OCc2ccc(Cl)cc2Cl)cc1	2	0	31*	3	-4	40*	43*
Cc1ccc(NS(=O)(=O)c2ccc(C(=O)N3CCCCCCC3)cc2)cc1	21	-7	26*	-1	1	29*	28*
CCOC(=O)N1CCC(N(C(=O)Nc2cccc(OC)c2)C(C)CC)CC1 (stereo not drawn)	-2	5	32*	-6	-7	19	-12
CCOC(=O)c1nc(C)n(-c2ccc(Cl)cc2)n1	4	-17	-2	-7	-5	x	x
CC1CCN(c2cc(N(C)CCO)c([N+](=O)[O-])c3nonc23)CC1	39	-13	-8	-4	-4	x	x
Cc1ccc(-c2nc(NCc3ccco3)c3ccccc3n2)cc1	17	-19	-5	-7	-5	x	x
COc1cc(CN2C(=O)C(Cc3ccccc3)ON=C2c2ncccc2C)cc(OC)c1 (stereo not drawn)	x	x	x	x	0	x	x
CCN(c1cccc(C)c1)S(=O)(=O)c1cccc2nsnc12	37	-18	23*	-19	-3	-25	39*
O=C(COc1ccc2c(-c3ccccc3)cc(=O)oc2c1)N1C[C@H]2C[C@@H](C1)c1cccc(=O)n1C2	x	x	x	x	5	x	x
CCCC(=O)Nc1c2c(nn1-c1ccc(F)cc1)CS(=O)(=O)C2	4	4	-4	-5	-7	x	x
Fc1ccccc1NC(=S)NCc1ccc2c(c1)OCO2	12	0	31*	-8	-3	19	7
O=C(Nc1ccc(C(F)(F)F)cc1)C1CCN(S(=O)(=O)c2ccc(N3CCCC3=O)cc2)CC1	4	-10	23*	-7	-7	23	49*
C=C(CCC(=O)c1ccccc1)C(=O)c1ccccc1	13	4	46*	-3	-6	86*	78*
C[C@@H](C(=O)NC1CCCC1)N1C(=O)N2CCc3c([nH]c4ccccc34)[C@@]2(C)C1=O	18	-9	26*	-2	-8	23	6
CCCc1nc(SCC(=O)N2CCCCCC2)c2c(=O)n(C)c(=O)n(C)c2n1	44	-23	-10	-14	x	x	x

Compound activity as filed in PubChem.
